Measurements from ChEMBL document CHEMBL4004830 (J Med Chem, 2017).
The source made the active and inactive calls. The rule behind the calls is not given here.

Columns and labels:
MV4-11 [1] = experiment: Antitumor activity against human MV4-11 cells xenografted in nude BALB/c mouse assessed as tumor growth inhibition at 100 mg/kg, po qd administered for 33 consecutive days measured post last dose; assay type: functional; details: MV4-11, po, read-out: TGI
Cytochrome P450 2C9 = Cytochrome P450 2C9 (Homo sapiens, UniProt P11712); experiment: Inhibition of CYP2C9 in human liver microsomes using tolbutamide as substrate in presence of NADPH; assay type: ADME
How it was run: (§1)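 Human liver microsomes with NADPH and isoform-specific probe substrate (midazolam CYP3A4, dextromethorphan CYP2D6, ethoxyresorufin CYP1A, tolbutamide CYP2C9, mephenytoin CYP2C19); IC50 reported in µM.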

[2] = molecular target: LIM domain kinase 1 (Homo sapiens) (UniProt P53667); experiment: Inhibition of full-length human LIMK1 (1 to 647 amino acid residues) expressed in bacterial expression system at 1 uM in presence of [gamma-33P]-ATP […]
How it was run: (§2)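 Broad kinome panel of 369 kinases screened at 1 µM test concentration.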

Mus musculus [3] = experiment: Toxicity in nude BALB/c mouse xenografted with human MV4-11 cells assessed as body weight loss at 100 mg/kg, po qd for 33 consecutive days and left untreated for another 50 days; assay type: organism-based; details: in vivo, 1200 h
[4] = Efflux ratio of apparent permeability co-efficient from basolateral to apical side over apical to basolateral side in human Caco2 cells; assay type: ADME, cell-based; details: Caco-2
How it was run: (§3)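 Caco-2 monolayer assay measuring the apparent permeability coefficient (P_app, 10^-6 cm/s) in the A→B and B→A directions. Efflux ratio is the mean P_app B-A divided by the mean P_app A-B.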

Cytochrome P450 1A2 = Cytochrome P450 1A2 (Homo sapiens, UniProt P05177); experiment: Inhibition of CYP1A2 in human liver microsomes using ethoxyresorufin as substrate in presence of NADPH; assay type: ADME; how it was run: as §1
Cytochrome P450 3A4 = Cytochrome P450 3A4 (Homo sapiens, UniProt P08684); experiment: Inhibition of CYP3A4 in human liver microsomes using midazolam as substrate in presence of NADPH; assay type: ADME; how it was run: as §1
[5] = molecular target: Cyclin-dependent kinase 7/ cyclin H (Homo sapiens) (UniProt P51946+P50613); experiment: Inhibition of CDK7/cyclin H (unknown origin) in presence of [gamma-33P]-ATP […]; assay type: protein-complex assay
[6] = Volume of distribution at steady state in albino Wistar rat at 5 mg/kg, iv up to 24 hrs by LC-MS/MS analysis; assay type: ADME, organism-based; details: in vivo, read-out: Vdss
How it was run: (§4)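 Single-dose pharmacokinetics in male animals: albino Wistar rats given 5 mg/kg IV or 20 mg/kg PO, and BALB/c mice given 2 mg/kg IV or 10 mg/kg PO.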

[7] = Oral bioavailability in albino Wistar rat at 20 mg/kg measured up to 24 hrs by LC-MS/MS analysis; assay type: ADME, organism-based; details: in vivo; how it was run: as §4
MV4-11 [8] = experiment: Antitumor activity against human MV4-11 cells xenografted in nude BALB/c mouse assessed as median survival time at 100 mg/kg, po qd administered for 33 consecutive days and left untreated for another 50 days (reference value: 33 days); assay type: functional
[9] = Clearance in albino Wistar rat at 5 mg/kg, iv up to 24 hrs by LC-MS/MS analysis; assay type: ADME, organism-based; details: in vivo
[10] = Cmax in BALB/c mouse at 2 mg/kg, iv up to 24 hrs by LC-MS/MS analysis; assay type: ADME, organism-based; design: dose 2 mg/kg, route intravenous; details: in vivo
[11] = molecular target: Cyclin-dependent kinase 4/6 (Homo sapiens) (UniProt P11802+Q00534); experiment: Inhibition of CDK4/6 in human MV4-11 cells assessed as reduction in Rb phosphorylation at Ser780 after 12 to 24 hrs by Western blot analysis; assay type: cell-based
How it was run: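 MV4-11 cells treated 12 or 24 h across a dose series; Rb phospho-Ser780 detected by Western blot with β-actin as loading control; two independent experiments.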

[12] = molecular target: Dual specificity tyrosine-phosphorylation-regulated kinase 2 (Homo sapiens) (UniProt Q92630); experiment: Inhibition of full-length human DYRK2 (1 to 528 amino acid residues) expressed in mammalian expression system at 1 uM in presence of [gamma-33P]-ATP […]; how it was run: as §2
MV4-11 [13] = experiment: Antitumor activity against human MV4-11 cells xenografted in nude BALB/c mouse assessed as tumor volume at 100 mg/kg, po qd administered for 33 consecutive days measured on day 31; assay type: functional
[14] = AUC (0 to t) in BALB/c mouse at 10 mg/kg administered via oral gavage measured up to 24 hrs by LC-MS/MS analysis; assay type: ADME, organism-based; design: dose 10 mg/kg, time < 24 hr, route oral; details: in vivo
[15] = AUC (0 to t) in BALB/c mouse at 2 mg/kg, iv up to 24 hrs by LC-MS/MS analysis; assay type: ADME, organism-based; design: dose 2 mg/kg, time < 24 hr, route intravenous; details: in vivo
[16] = Half-life in albino Wistar rat at 5 mg/kg, iv up to 24 hrs by LC-MS/MS analysis; assay type: ADME, organism-based; details: in vivo
How it was run: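 Single-dose pharmacokinetics in male albino Wistar rats, 5 mg/kg IV.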

Mus musculus [17] = experiment: Toxicity in nude BALB/c mouse assessed as body weight loss at 20 to 100 mg/kg, po qd measured up to 14 days post dose; assay type: organism-based; details: in vivo, 336 h
[18] = AUC (0 to t) in albino Wistar rat at 20 mg/kg administered via oral gavage measured up to 24 hrs by LC-MS/MS analysis; assay type: ADME, organism-based; design: dose 20 mg/kg, time < 24 hr, route oral; details: in vivo
[19] = molecular target: Cyclin-dependent kinase 4/cyclin D1 (Homo sapiens, UniProt P11802); experiment: Inhibition of CDK4/cyclin D1 (unknown origin) in presence of [gamma-33P]-ATP […]; assay type: protein-complex assay; details: read-out: Ki(app)
[20] = Oral bioavailability in BALB/c mouse at 10 mg/kg measured up to 24 hrs by LC-MS/MS analysis; assay type: ADME, organism-based; details: in vivo; how it was run: as §4
[21] = Apparent permeability co-efficient from apical to basolateral side in human Caco2 cells; assay type: ADME, cell-based; details: Caco-2; how it was run: as §3
[22] = AUC (0 to t) in albino Wistar rat at 5 mg/kg, iv up to 24 hrs by LC-MS/MS analysis; assay type: ADME, organism-based; design: dose 5 mg/kg, time < 24 hr, route intravenous; details: in vivo
MV4-11 [23] = experiment: Cell cycle arrest in human MV4-11 cells assessed as accumulation at sub-G1 phase at 0.40 uM after 24 hrs by propidium iodide staining based flow cytometry (reference value: 1.99%); assay type: functional
MV4-11 [24] = experiment: Cell cycle arrest in human MV4-11 cells assessed as accumulation at S phase at 0.04 uM after 24 hrs by propidium iodide staining based flow cytometry (reference value: 19.07%); assay type: functional
MV4-11 [25] = experiment: Cell cycle arrest in human MV4-11 cells assessed as accumulation at G1 phase at 0.40 uM after 24 hrs by propidium iodide staining based flow cytometry (reference value: 61.01%); assay type: functional
MV4-11 [26] = experiment: Cell cycle arrest in human MV4-11 cells assessed as accumulation at G1 phase at 0.20 uM after 24 hrs by propidium iodide staining based flow cytometry (reference value: 61.01%); assay type: functional
MV4-11 [27] = experiment: Cell cycle arrest in human MV4-11 cells assessed as accumulation at G1 phase at 0.04 uM after 24 hrs by propidium iodide staining based flow cytometry (reference value: 61.01%); assay type: functional
MV4-11 [28] = experiment: Cell cycle arrest in human MV4-11 cells assessed as accumulation at sub-G1 phase at 0.04 uM after 24 hrs by propidium iodide staining based flow cytometry (reference value: 1.99%); assay type: functional
MV4-11 [29] = experiment: Cell cycle arrest in human MV4-11 cells assessed as accumulation at G2/M phase at 0.40 uM after 24 hrs by propidium iodide staining based flow cytometry (reference value: 17.94%); assay type: functional

Chain of Cytochrome P450 3A4 (P08684 whole entry): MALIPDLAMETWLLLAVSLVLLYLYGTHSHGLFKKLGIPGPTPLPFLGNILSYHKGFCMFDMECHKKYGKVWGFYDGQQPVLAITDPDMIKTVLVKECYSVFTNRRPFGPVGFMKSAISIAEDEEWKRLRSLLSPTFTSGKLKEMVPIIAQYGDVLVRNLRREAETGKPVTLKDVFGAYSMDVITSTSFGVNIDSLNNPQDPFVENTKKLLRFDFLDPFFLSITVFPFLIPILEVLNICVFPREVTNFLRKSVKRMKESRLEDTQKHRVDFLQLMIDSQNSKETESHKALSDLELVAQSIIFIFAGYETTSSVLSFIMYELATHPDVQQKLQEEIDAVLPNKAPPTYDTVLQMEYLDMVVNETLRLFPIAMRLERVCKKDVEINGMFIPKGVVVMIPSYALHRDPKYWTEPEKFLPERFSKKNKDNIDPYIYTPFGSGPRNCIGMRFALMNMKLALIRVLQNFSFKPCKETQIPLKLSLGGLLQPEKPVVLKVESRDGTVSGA
Chain of Dual specificity tyrosine-phosphorylation-regulated kinase 2 (Homo sapiens) (Q92630 whole entry, the tested form may be a part): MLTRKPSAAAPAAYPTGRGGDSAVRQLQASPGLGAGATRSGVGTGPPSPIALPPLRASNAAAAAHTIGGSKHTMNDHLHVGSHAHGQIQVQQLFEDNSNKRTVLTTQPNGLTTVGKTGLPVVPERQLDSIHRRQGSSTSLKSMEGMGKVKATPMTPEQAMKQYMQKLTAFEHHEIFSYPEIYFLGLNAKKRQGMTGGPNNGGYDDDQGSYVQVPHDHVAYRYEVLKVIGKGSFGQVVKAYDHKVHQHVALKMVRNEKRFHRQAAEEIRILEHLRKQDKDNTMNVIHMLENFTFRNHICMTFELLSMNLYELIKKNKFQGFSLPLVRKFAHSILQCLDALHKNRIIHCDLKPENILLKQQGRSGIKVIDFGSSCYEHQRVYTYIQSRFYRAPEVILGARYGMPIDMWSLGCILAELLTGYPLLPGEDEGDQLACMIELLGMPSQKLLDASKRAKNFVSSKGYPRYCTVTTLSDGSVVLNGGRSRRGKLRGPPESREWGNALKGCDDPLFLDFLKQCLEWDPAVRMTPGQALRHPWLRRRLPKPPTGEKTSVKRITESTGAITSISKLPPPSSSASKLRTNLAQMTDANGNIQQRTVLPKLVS
Chain of LIM domain kinase 1 (Homo sapiens) (P53667 whole entry, looked up, the tested form may be a part): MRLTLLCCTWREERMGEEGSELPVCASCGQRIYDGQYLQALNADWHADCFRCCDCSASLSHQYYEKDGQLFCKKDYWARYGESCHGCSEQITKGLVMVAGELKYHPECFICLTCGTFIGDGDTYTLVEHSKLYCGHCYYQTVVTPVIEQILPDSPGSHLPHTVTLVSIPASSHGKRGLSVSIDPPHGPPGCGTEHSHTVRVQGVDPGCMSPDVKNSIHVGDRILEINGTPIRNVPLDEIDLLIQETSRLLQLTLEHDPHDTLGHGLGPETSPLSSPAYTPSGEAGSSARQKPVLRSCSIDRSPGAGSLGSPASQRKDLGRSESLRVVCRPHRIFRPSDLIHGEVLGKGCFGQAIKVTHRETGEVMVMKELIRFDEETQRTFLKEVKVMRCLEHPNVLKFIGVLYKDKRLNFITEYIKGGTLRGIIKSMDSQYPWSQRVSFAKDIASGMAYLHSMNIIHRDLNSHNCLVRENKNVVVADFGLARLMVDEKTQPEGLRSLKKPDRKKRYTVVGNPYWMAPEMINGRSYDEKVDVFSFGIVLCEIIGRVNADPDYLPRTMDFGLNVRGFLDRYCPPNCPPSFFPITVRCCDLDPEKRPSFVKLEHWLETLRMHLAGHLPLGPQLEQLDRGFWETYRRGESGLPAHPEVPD
Chain of Cyclin-dependent kinase 4/6 (Homo sapiens) (P11802 whole entry, looked up): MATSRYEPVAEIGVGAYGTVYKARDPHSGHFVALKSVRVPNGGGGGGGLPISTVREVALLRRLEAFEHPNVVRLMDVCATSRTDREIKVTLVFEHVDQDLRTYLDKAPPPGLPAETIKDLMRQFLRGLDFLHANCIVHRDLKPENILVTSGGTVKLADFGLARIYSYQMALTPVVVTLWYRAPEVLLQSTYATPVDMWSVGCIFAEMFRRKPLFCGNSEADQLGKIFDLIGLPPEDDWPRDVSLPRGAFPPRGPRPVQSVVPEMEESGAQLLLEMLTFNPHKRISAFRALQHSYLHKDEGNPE
Chain of Cyclin-dependent kinase 4/6 (Homo sapiens) (Q00534 whole entry, looked up): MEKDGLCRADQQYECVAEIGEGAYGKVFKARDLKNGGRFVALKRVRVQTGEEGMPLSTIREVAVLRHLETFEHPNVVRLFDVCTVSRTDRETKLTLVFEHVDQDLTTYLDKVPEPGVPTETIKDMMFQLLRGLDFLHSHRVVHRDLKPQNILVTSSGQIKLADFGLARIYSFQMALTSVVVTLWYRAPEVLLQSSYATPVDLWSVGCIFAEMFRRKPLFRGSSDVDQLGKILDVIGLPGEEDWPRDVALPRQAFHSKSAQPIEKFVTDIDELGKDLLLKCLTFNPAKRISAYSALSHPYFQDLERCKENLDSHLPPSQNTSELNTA
Chain of Cyclin-dependent kinase 4/cyclin D1 (P11802 whole entry): as the sequence (P11802 whole entry, looked up) above
Chain of Cyclin-dependent kinase 4/cyclin D1 (P24385 whole entry, further chain): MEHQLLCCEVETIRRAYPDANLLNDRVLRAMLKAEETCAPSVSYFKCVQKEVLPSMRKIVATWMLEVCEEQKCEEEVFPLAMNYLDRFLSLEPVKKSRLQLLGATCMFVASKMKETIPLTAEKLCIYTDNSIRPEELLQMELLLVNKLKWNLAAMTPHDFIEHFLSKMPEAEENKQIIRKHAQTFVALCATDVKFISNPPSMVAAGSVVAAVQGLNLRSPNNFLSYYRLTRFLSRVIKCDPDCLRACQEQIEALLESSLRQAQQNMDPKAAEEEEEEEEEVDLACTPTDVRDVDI
Chain of Cytochrome P450 1A2 (P05177 whole entry): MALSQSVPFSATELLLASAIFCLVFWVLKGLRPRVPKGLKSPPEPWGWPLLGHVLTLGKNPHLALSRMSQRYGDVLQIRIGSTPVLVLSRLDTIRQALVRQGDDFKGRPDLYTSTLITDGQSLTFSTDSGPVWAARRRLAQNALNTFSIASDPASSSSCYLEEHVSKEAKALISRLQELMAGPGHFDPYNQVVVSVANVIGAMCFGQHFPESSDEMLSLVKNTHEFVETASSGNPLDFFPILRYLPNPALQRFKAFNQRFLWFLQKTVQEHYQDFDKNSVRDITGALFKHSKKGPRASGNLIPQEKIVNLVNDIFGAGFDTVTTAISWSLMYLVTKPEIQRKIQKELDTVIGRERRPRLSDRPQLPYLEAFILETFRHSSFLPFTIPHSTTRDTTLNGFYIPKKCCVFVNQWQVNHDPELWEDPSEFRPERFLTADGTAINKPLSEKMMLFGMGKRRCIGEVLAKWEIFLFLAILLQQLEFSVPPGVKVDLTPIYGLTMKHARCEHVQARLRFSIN
Chain of Cytochrome P450 2C9 (P11712 whole entry, canonical isoform): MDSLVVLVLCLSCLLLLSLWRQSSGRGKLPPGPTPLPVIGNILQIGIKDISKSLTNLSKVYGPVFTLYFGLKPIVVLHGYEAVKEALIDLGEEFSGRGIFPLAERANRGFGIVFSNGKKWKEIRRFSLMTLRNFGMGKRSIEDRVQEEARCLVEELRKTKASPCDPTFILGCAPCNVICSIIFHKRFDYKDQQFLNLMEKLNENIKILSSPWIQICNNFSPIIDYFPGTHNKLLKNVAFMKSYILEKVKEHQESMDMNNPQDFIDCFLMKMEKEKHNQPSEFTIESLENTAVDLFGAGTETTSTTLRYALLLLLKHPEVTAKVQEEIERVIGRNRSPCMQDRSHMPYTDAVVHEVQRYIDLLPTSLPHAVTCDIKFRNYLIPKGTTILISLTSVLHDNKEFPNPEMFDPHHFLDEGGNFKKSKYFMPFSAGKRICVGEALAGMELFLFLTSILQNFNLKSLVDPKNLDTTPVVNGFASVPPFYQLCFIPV

Cc1nc(NC2CCCC2)sc1-c1ccnc(Nc2ccc(N3CCOCC3)cn2)n1
inhibition in vivo at 100 mg/kg (MV4-11 [1]): 76%
IC50 (Cytochrome P450 2C9): > 25 µM
inhibition [2]: Active
Activity (Mus musculus [3]): Non-Toxic
efflux ratio [4]: 0.396 to 4
IC50 (Cytochrome P450 1A2): > 25 µM
IC50 (Cytochrome P450 3A4): > 25 µM
Ki(app) [5]: inactive
Vd [6]: 1.5 L/kg
bioavailability [7]: 25.1 to 27%
MST (MV4-11 [8]): 55 days
clearance [9]: 11.8 mL/min/kg
Cmax [10]: 2300 nM
inhibition [11]: Dose-dependent effect
inhibition [12]: Active
T/C (MV4-11 [13]): 30%
AUC(0-t) at 24 h [14]: 5.9 µM·h
AUC(0-t) at 24 h [15]: 1.2 µM·h
half-life [16]: 4.2 h
Activity (Mus musculus [17]): Non-Toxic
AUC(0-t) at 24 h [18]: 15.9 µM·h
Ki [19]: 0.004 µM
bioavailability [20]: 100%
Papp A→B [21]: 10.1 ×10⁻⁶ cm/s
AUC(0-t) at 24 h [22]: 15.9 µM·h

CC(=O)c1c(C)c2cnc(Nc3ccc(N4CCNCC4)cn3)nc2n(C2CCCC2)c1=O [PALBOCICLIB]
Activity (MV4-11 [23]): 2.93%
Activity (MV4-11 [24]): 15.52%
Activity (MV4-11 [25]): 85.35%
Activity (MV4-11 [26]): 80.66%
Activity (MV4-11 [27]): 68.17%
Activity (MV4-11 [28]): 2.66%
Activity (MV4-11 [29]): 5.69%
